The list is not random: actives were taken first. Their share in the collection is about 1.3%.
LYP act = LYP phosphatase activators, primary screen, biochemical, DiFMUP fluorescence, 2 µM; recombinant LYP; 0 = plate median, 100 = signal doubled; activation, % at 2 µM; 96,000 tested, 0.11% active;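 active = activation at 2 µM above a set limit, the mean plus 5 SD, cut at about 37% in these data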
HIV Rev-RRE inh = HIV-1 Rev-RRE binding inhibitors, primary screen, biochemical, FRET, protein-RNA interaction; P05866; 97,000 tested, 0.79% active; Rev peptide-RRE RNA binding; inhibition, % at 8 µM;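 active = inhibition above the screen-wide mean plus 3 SD, cut at about 35% in these data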;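 note: 0% = median DMSO wells and 100% = median Neomycin B control wells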
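Test system – labelled RRE RNA duplex and labelled Rev peptide · Reagent – labelled Rev peptide · Doses – one concentration, 8 µM nominal · Incubation – 5 + 15 min at 25 °C · Signal – FRET fluorescence readout · Read-out basis – % inhibition of FRET ratio versus controls · Control set – DMSO wells as 0% and neomycin B wells as 100% inhibition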
EphB4 ephrin blk = EphB4-ephrin-B2 interaction antagonists, primary screen, biochemical, TNYL-RAW peptide probe, fluorescence polarization | Ephrin type-B receptor 4 (Homo sapiens), P54760 | EphB4 LBD / TNYL-RAW-Alexa532 peptide | inhibition, % at 7 µM | 97,000 tested, 0.15% active;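 active = inhibition above the screen-wide mean inhibition plus 3 SD, cut at about 15% in these data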;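 note: 0% = DMSO wells and 100% = excess unlabeled TNYL-RAW peptide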
PTPN22 inh 2 = PTPN22 phosphatase inhibitors, primary screen, biochemical, DiFMUP fluorescence, 2 µM; Tyrosine-protein phosphatase non-receptor type 22 (Homo sapiens), Q9Y2R2; recombinant LYP catalytic domain; inhibition, % at 2 µM; 96,000 tested, 0.21% active; AID 640, 2007;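 active = inhibition at 2 µM at or above a set limit, the screen mean plus 3 SD, cut at about 24% in these data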;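 note: 0% = DMSO with enzyme and 100% = enzyme fully blocked by orthovanadate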
* hit, by the source's call; [ ] = dose if it differs, or a comment.

SMILES | LYP act | HIV Rev-RRE inh | EphB4 ephrin blk | PTPN22 inh 2
CCOc1ccc(N2C(=O)C(Cl)=C(Nc3ccccc3O)C2=O)cc1 | -4 | 37* | -2 | 3
N#CC(C(=O)NCc1ccccc1)c1nc2ccccc2nc1N1CCCC1 (centres undefined) | 5 | 62* | 1 | -6
CCNC(=S)NNC(=O)c1cccn(Cc2ccc(Cl)cc2)c1=O | -41 | -1 | 2 | 42*
c1coc(CNc2c3c(nc4ccccc24)CCC3)c1 | -11 | 36* | 6 | 10
CC(C(=O)O)N1C(=O)/C(=C/C=C/c2ccco2)SC1=S (centres undefined) | -24 | -167 | 7 | 25*
CC1=CC(C)=Nc2ccccc2N1 | -3 | 47* | -3 | 5
CCCOC(=O)C(C)n1cnc2sc(C)c(C)c2c1=O (centres undefined) | 1 | 8 | 16* | -1
O=C(COc1ccccc1C(=O)N/N=C\c1ccc(O)c(O)c1)N/N=C/c1ccc(O)c(O)c1 | -28 | 1 | -1 | 32*
CCCc1cc(=O)[nH]c(SC(CC)C(=O)Nc2ccccc2C#N)n1 (centres undefined) | -6 | 2 | 10 | 8
Clc1ccc(CSc2nnc(-c3ccncc3)o2)c(Cl)c1 | -9 | 10 | 1 | 7
CCCCC(CC)Cn1c2nc3ccccc3nc2c2c(=N)oc(C)nc21 (centres undefined) | -25 | 37* | 4 | 21
CN1CCc2nc(NC(=O)c3cccc(OC(F)F)c3)sc2C1 | -2 | 65* | 4 | 4
COc1ccc(C2C(C#N)=C(N)SC(N)=C2C#N)cc1OC | 8 | 110*[fluorescence artefact?] | -3 | -6
COc1ccccc1/C=C\C=N\n1c(C2CCCCC2)n[nH]c1=S | -22 | 0 | 4 | 25*
CCOC(=O)c1c(-c2ccccc2)oc2cc(CN(C)C)c(O)c(CN(C)C)c12 | 10 | 58* | 6 | -10
CCOc1ccc(C2C(C#N)=C(N)SC(N)=C2C#N)c(OCC)c1 | -7 | 21 | -6 | 8
CCCn1c(SCC(=O)N2CCN(S(=O)(=O)c3ccc(Cl)cc3)CC2)n[nH]c1=O | -1 | 0 | -5 | -1
CCN(CC)c1ccc(C=Nc2ccc(C)cc2)c(O)c1 | 1 | 6 | -10 | -2
O=[N+]([O-])/C=C/c1cn(Cc2ccc(F)cc2)c2ccccc12 | 4 | 16 | 16* | 0
O=C(CSCc1cccc(Br)c1)N1CCOCC1 | 10 | 9 | 8 | -9
Cc1cc(SCC(=O)c2ccc3c(c2)OCO3)nc2ccccc12 | 4 | 13 | -1 | -2
CS(=O)(=O)c1sc2nc(-c3cccs3)cc(-c3ccccc3)c2c1N | -5 | 36* | -3 | 3
CCCCCCn1c(-c2ccco2)nc2oc3cc(OC)ccc3c(=O)c2c1=O | -6 | 9 | -1 | 6
O=C(Nc1ccc(/C=C/c2nc3ccccc3o2)cc1)c1cccc(C(F)(F)F)c1 | -11 | 16 | 4 | 15
CCCn1c(NC(=O)C2COc3ccccc3O2)nc2ccccc21 (centres undefined) | 3 | 8 | 17* | -5
SMILES | LYP act | HIV Rev-RRE inh | EphB4 ephrin blk | PTPN22 inh 2
CN(C)C=Nc1c(Br)cc(Br)c2nonc12 | -4 | 68*[fluorescence artefact?] | -3 | 2
CCn1nc(C)c(/C=C2\CCCC3=C2OC(N)=C(C#N)C3c2c(C)nn(CC)c2C)c1C (centres undefined) | -3 | 47* | -7 | 2
Cc1cccc(CN2C(=O)N/C(=C/c3ccc(C)s3)C2=O)c1 | -6 | 58* | 6 | 7
CN(C)C(=O)NC(O)C(Cl)Cl (centres undefined) | -4 | 13 | -2 | 5
CC(=O)c1ccc(-n2nnnc2SCC(=O)N2CCc3ccccc3C2)cc1 | -8 | 7 | 18* | 11
COc1cc(-c2nnc(SCc3cc(=O)oc4cc(O)c(O)cc34)o2)cc(OC)c1OC | -32 | -20 | -3 | 31*
Cc1cc(C)n2nc(SC3CCCCN(C(=O)c4ccc(F)cc4)C3=O)nc2n1 (centres undefined) | 5 | 12 | 19* | -7
CCC(=O)Oc1c(-c2ccccc2)c2nc3ccccc3nc2c2ccccc12 | -10 | 112*[fluorescence artefact?] | 6 | 10
Cc1c(C(=O)Nc2nccs2)sc2nc(-c3cccs3)cc(C(F)(F)F)c12 | 5 | -2 | -6 | -4
Cc1ccc2nc(NC(=S)NC(=O)c3cccs3)sc2c1 | -28 | 3 | 7 | 30*
COC(=O)c1cc[n+](CC(=O)c2ccccc2)cc1 | 1 | 2 | 1 | 2
CCCc1nnc(SCc2ccc(C(=O)OC)o2)n1N | -14 | 10 | 39*[fluorescence artefact?] | 13
Cc1cc2n(c1)CCn1c(C)ccc1-2 | 2 | 46* | 4 | -2
Cc1cc(C2C(C#N)=C(N)SC(N)=C2C#N)c(C)s1 | -5 | 83*[fluorescence artefact?] | -5 | 5
CCOC(=O)C1=C(CSc2nc(CC)c(C)cc2C#N)OC(N)=C(C#N)C1c1ccc(OC)cc1 (centres undefined) | -2 | 24 | 6 | 3
O=C(NCC(F)(F)F)Nc1ccccn1 | 0 | 8 | -2 | -3
CCCc1nc(SCC(=O)N2c3ccccc3CC2C)c2c(C)c(C)sc2n1 (centres undefined) | -6 | 8 | 2 | 3
Cc1ccc(C)c(N2CCN(c3nnnn3-c3ccccc3)CC2)c1 | -4 | 11 | 1 | 5
O=C(Nc1nnc(SCc2ccccc2)s1)c1cccs1 | 12 | 2 | -4 | -8
CC(=O)c1cc(NC(=O)c2cccc(C(F)(F)F)c2)c(=O)oc1/C=C/N(C)C | -1 | 127*[fluorescence artefact?] | -1 | 4
N=c1c(C(=O)NCc2ccc(F)cc2)cc2c(=O)n3ccccc3nc2n1Cc1cccnc1 | -4 | 37* | -9 | 5
CCCC1=[N+](CC)CCn2c(C)ccc21 | 0 | 3 | -8 | 2
CC1=NCC(C)c2c1[nH]c1ccccc21 (centres undefined) | -12 | 11 | 1 | 15
COc1ccc(NC(=O)CSc2nnc(-c3ccccc3C)n2N)cc1 | 15 | 6 | 0 | -19
COc1ccccc1OCc1nnc(SCC(=O)NCc2ccco2)n1Cc1ccco1 | -26 | 2 | 7 | 26*
O=C(Nc1cnc2ccccc2c1)C1COc2ccccc2O1 (centres undefined) | -29 | 4 | -2 | 28*
CCOC(=O)c1ccc(NC(=O)CC2SCCNC2=O)cc1 (centres undefined) | -9 | 2 | -6 | 8
CCOC(=O)Cn1c(S(=O)(=O)Cc2ccc(F)cc2)nc(-c2ccccc2)c1-c1ccccc1 | -9 | 3 | 6 | 13
O=C1N/C(=C\c2ccc(O)cc2)C(=O)c2ccccc21 | 2 | 69* | 5 | 0
CCOC(=O)c1c(-c2ccccc2)nc2c(C)cccn12 | 7 | 4 | 5 | -4
